Measured values from ChEMBL document CHEMBL1129642, “Design, synthesis, and evaluation of 2 beta-alkenyl penam sulfone acids as inhibitors of beta-lactamases” (J Med Chem, 1996).

What was measured:
Citrobacter freundii [1] = assay: Compound was tested for the half saturation constant derived from concentration dependence studies in Citrobacter freundii; type: organism-based
Method in brief: (§1)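 Purified β-lactamases (C. freundii 1928, E. coli SNO3, TEM-3, SHV-2) reacted with inhibitor. K_S is the half-saturation constant for forming the acyl-enzyme complex, taken from the concentration dependence of that reaction. It was obtained together with the acylation rate k_on and the acyl-enzyme breakdown rate k_off, using previously published kinetic methods.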

Escherichia coli [2] = assay: Compound was tested for the half saturation constant derived from concentration dependence studies in Escherichia coli TEM-3.; type: organism-based; method in brief: as §1
Beta-lactamase L1 = Beta-lactamase L1 (Stenotrophomonas maltophilia, UniProt P52700); assay: Compound was tested for inhibition of Beta-lactamase from Xanthomonas maltophila 328
Escherichia coli [3] = assay: Compound was tested for the half saturation constant derived from concentration dependence studies in Escherichia coli SHV-2.; type: organism-based; method in brief: as §1
Escherichia coli [4] = assay: Compound was tested for the half saturation constant derived from concentration dependence studies in Escherichia coli SNO3.; type: organism-based; method in brief: as §1
[5] = (§2) Compound was tested for inhibition of TEM-1, class A of beta-lactamases.; type: functional, Escherichia coli
[6] = (§3) Compound was tested for inhibition of pTEM-3 from Escherichia coli in combination with Ceftriaxone; type: functional
Method in brief: (§4)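 MICs determined by serial 2-fold dilution in Mueller-Hinton broth with an inoculum of approximately 10⁵ cfu/mL. The test compound was combined with ceftriaxone.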

Pseudomonas aeruginosa [7] = assay: Compound was tested for inhibition of Pseudomonas aeruginosa 18SH in combination with Ceftriaxone; type: functional; method in brief: as §4
Enterobacter cloacae [8] = assay: Compound was tested for inhibition of Ent. cloacae 908R in combination with Ceftriaxone; type: functional; method in brief: as §4
[9] = (§5) Compound was tested for inhibition of pTEM-4 from Escherichia coli in combination with Ceftriaxone; type: functional; method in brief: as §4
Bacillus licheniformis = assay: Compound was tested for inhibition of Bacillus licheniformis 749/C, class A of beta-Lactamases.; type: functional, organism-based
Citrobacter freundii [10] = assay: Compound was tested for inhibition of Citrobacter freundii 1928 in combination with Ceftriaxone; type: functional; method in brief: as §4
[11] = (§6) Compound was tested for inhibition of TEM-3, class A of beta-lactamases.; type: functional, Escherichia coli
Beta-lactamase [12] = target: Beta-lactamase (Pseudomonas aeruginosa (strain ATCC 15692 / PAO1 / 1C / PRS 101 / LMG12228), UniProt P24735); assay: Compound was tested for inhibition of Pseudomonas aeruginosa 18SH, class C of Beta-lactamase
Escherichia coli [13] = assay: as §3; method in brief: as §4
[14] = Compound was tested for inhibition of Penicillin-binding protein 2x from Streptococcus pneumoniae
Method in brief: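 S. pneumoniae PBP 2x was assayed as recombinant soluble protein. IC₅₀ values are reported in µM.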

[15] = target: T1, Penicillin-binding protein 1B (Escherichia coli K-12, UniProt P02919); assay: Compound was tested for inhibition of Penicillin-binding protein 1b from Escherichia coli.
T1 sequence (P02919 whole entry): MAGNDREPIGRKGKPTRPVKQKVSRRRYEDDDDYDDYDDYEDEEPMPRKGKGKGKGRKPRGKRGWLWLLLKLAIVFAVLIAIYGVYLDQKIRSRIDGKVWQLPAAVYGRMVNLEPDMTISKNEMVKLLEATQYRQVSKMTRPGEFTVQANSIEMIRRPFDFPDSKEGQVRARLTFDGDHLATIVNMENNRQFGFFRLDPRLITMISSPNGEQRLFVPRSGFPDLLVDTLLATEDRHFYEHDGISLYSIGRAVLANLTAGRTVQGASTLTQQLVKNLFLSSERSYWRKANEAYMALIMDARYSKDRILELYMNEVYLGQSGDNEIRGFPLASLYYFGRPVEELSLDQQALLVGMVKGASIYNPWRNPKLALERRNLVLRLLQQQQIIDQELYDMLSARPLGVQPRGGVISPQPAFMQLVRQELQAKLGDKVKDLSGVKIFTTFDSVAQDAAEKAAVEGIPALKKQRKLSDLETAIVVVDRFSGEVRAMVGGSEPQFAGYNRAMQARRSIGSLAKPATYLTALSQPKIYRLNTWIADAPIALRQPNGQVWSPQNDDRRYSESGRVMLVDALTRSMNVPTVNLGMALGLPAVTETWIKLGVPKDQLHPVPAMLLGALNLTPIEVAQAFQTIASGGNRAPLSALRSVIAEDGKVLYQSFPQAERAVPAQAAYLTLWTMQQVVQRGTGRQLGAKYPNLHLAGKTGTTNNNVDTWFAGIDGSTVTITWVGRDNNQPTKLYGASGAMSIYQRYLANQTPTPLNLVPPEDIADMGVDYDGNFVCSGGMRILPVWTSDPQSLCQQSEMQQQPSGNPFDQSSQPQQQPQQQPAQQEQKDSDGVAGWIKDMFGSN
Method in brief: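 Penicillin binding was assayed on membrane fragments from E. coli W3110 or S. aureus Schoch, using ¹⁴C-labeled benzylpenicillin as the probe. IC₅₀ values are reported in µM.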

[16] = Compound was tested for inhibition of Penicillin-binding protein 1 from Staphylococcus aureus (Schoch).
[17] = target: Penicillin-binding protein 4 (Staphylococcus aureus, UniProt P72355); assay: Compound was tested for inhibition of Penicillin-binding protein 4 from Staphylococcus aureus (Schoch).
Beta-lactamase [18] = target: Beta-lactamase (Citrobacter freundii, UniProt P05193); assay: Compound was tested for inhibition of Citrobacter freundii 1928, class C of Beta-lactamase
Beta-lactamase [19] = target: Beta-lactamase (Bacillus licheniformis, UniProt P00808); assay: Compound was tested for inhibition of Bacillus licheniformis 749/C, class A of Beta-lactamase
[20] = as §2; set-up: species or system Escherichia coli
[21] = as §6; set-up: species or system Escherichia coli
Escherichia coli [22] = assay: as §5; method in brief: as §4
Beta-lactamase [23] = target: Beta-lactamase (Escherichia coli K-12, UniProt P00811); assay: Compound was tested for inhibition of Escherichia coli AmpC, class C of Beta-lactamase
[24] = Compound was tested for inhibition of pTEM-3 from Escherichia coli in combination with Ceftriaxone (expressed in MIC).; method in brief: as §4
Citrobacter freundii [25] = assay: Compound was tested for inhibition of Citrobacter freundii 1928 in combination with Ceftriaxone (expressed in MIC).; type: functional, organism-based; method in brief: as §4
Pseudomonas aeruginosa [26] = assay: Compound was tested for inhibition of Pseudomonas aeruginosa 18SH in combination with Ceftriaxone (expressed in MIC).; type: functional, organism-based; method in brief: as §4
Enterobacter cloacae [27] = assay: Compound was tested for inhibition of Ent. cloacae 908R in combination with Ceftriaxone (expressed in MIC).; type: functional, organism-based; method in brief: as §4
[28] = Compound was tested for inhibition of pTEM-4 from Escherichia coli in combination with Ceftriaxone; NA = Not active; method in brief: as §4

Beta-lactamase (Escherichia coli K-12, UniProt P00811), sequence (P00811 whole entry): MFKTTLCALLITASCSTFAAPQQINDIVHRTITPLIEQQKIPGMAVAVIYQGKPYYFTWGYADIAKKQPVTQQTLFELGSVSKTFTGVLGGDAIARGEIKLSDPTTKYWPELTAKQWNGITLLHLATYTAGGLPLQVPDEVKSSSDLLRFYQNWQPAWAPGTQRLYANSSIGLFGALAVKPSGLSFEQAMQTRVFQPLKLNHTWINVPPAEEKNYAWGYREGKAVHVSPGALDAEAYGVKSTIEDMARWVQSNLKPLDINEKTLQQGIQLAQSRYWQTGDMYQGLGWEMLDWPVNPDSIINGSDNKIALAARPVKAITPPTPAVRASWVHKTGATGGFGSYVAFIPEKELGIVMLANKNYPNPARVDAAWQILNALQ
Beta-lactamase (Citrobacter freundii, UniProt P05193), sequence (P05193 whole entry): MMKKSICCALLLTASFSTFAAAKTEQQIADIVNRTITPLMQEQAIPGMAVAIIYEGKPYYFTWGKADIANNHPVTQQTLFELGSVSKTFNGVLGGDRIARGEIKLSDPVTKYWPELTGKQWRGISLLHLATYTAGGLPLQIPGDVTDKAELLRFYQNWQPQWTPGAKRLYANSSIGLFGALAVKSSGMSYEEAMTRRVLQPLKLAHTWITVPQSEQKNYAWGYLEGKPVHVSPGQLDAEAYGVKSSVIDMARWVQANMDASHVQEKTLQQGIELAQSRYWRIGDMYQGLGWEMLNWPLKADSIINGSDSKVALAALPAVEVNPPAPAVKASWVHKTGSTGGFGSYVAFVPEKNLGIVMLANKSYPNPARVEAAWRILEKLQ
Beta-lactamase (Pseudomonas aeruginosa (strain ATCC 15692 / PAO1 / 1C / PRS 101 / LMG12228), UniProt P24735), sequence (P24735 whole entry): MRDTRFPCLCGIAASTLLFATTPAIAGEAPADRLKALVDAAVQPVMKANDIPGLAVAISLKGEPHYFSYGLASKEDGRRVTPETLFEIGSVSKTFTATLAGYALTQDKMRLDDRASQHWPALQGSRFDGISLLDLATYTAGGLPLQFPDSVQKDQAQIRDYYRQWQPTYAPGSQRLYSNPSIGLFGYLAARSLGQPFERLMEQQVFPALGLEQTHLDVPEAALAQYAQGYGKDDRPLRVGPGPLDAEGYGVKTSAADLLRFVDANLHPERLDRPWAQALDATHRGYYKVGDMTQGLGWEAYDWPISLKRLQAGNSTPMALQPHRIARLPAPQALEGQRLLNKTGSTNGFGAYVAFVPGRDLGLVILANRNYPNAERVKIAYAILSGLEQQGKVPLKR
Beta-lactamase (Bacillus licheniformis, UniProt P00808), sequence (P00808 whole entry): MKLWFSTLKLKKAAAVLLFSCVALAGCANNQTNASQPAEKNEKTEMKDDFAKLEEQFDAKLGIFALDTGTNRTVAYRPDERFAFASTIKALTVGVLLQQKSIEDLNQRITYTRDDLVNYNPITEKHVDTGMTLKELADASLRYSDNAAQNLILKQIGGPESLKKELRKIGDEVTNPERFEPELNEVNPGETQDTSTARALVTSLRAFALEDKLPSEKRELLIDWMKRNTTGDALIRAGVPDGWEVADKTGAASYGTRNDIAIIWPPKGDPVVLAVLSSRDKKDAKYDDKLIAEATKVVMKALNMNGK
Beta-lactamase L1, sequence (P52700 whole entry): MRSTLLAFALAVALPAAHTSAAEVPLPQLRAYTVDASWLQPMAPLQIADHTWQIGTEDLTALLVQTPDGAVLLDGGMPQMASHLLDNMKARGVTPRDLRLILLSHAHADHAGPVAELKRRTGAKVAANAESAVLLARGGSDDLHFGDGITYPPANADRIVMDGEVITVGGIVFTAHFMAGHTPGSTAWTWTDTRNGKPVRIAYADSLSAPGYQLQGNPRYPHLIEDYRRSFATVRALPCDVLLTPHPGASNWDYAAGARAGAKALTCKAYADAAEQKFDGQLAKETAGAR
Penicillin-binding protein 4, sequence (P72355 whole entry): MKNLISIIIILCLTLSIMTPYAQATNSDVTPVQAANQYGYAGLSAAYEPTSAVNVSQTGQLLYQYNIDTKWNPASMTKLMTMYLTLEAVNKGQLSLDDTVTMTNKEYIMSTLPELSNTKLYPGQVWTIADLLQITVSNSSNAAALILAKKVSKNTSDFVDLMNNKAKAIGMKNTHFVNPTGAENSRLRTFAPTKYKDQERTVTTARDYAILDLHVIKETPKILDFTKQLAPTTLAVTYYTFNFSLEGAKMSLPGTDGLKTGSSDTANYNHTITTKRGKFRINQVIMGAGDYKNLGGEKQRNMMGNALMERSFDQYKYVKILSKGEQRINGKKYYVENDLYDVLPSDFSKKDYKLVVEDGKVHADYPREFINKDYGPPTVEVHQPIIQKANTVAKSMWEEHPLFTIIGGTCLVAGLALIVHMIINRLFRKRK

Compound	IC50 [5]	MIC [6]	MIC (Pseudomonas aeruginosa [7])	MIC (Enterobacter cloacae [8])	MIC [9]	IC50 (Bacillus licheniformis)	MIC (Citrobacter freundii [10])	IC50 [11]	IC50 (Beta-lactamase [12])	MIC (Escherichia coli [13])	IC50 [14]	IC50 [15]	IC50 (Beta-lactamase [18])	IC50 (Beta-lactamase [19])	IC50 [20]	IC50 [21]	MIC (Escherichia coli [22])	IC50 (Beta-lactamase [23])	further results
C[C@]1(Cn2ccnn2)[C@H](C(=O)O)N2C(=O)C[C@H]2S1(=O)=O [TAZOBACTAM]	–	–	–	–	–	–	–	–	–	–	–	–	–	–	–	–	–	–	Ks (Citrobacter freundii [1]): 110 µM; Ks (Escherichia coli [2]): 0.74 µM; IC50 (Beta-lactamase L1): 4000 µM; Ks (Escherichia coli [3]): 5 µM; Ks (Escherichia coli [4]): 325 µM
C[C@]1(/C=C/c2nnco2)[C@H](C(=O)[O-])N2C(=O)C[C@H]2S1(=O)=O.[Na+]	12 µM	0.5 µg/mL	16 µg/mL	8 µg/mL	2 µg/mL	1.7 µM	4 µg/mL	0.22 µM	–	–	–	–	–	–	–	–	–	–	–
C[C@]1(/C=C\c2ccccn2)[C@H](C(=O)[O-])N2C(=O)C[C@H]2S1(=O)=O.[Na+]	–	–	> 16 µg/mL	32 µg/mL	–	–	8 µg/mL	–	15 µM	1 µg/mL	4.5 µM	> 10000 µM	1 µM	2.3 µM	19 µM	0.092 µM	4 µg/mL	46 µM	IC50 [16]: 15 µM; IC50 [17]: 15 µM
C[C@]1(/C=C\C(N)=O)[C@H](C(=O)O)N2C(=O)C[C@H]2S1(=O)=O	1.2 µM	0.25 µg/mL	4 µg/mL	4 µg/mL	2 µg/mL	3.4 µM	2 µg/mL	0.13 µM	–	–	–	–	–	–	–	–	–	–	–
C[C@]1(/C=C/c2cncs2)[C@H](C(=O)O)N2C(=O)C[C@H]2S1(=O)=O	–	–	16 µg/mL	> 16 µg/mL	–	–	8 µg/mL	–	0.54 µM	1 µg/mL	50 µM	> 10000 µM	1.3 µM	5.4 µM	8.5 µM	0.16 µM	4 µg/mL	45 µM	–
C[C@]1(/C=C\c2cncs2)[C@H](C(=O)[O-])N2C(=O)C[C@H]2S1(=O)=O.[Na+]	–	–	> 16 µg/mL	16 µg/mL	–	–	16 µg/mL	–	8.9 µM	0.5 µg/mL	4.8 µM	> 10000 µM	0.41 µM	0.54 µM	13 µM	0.054 µM	4 µg/mL	2.7 µM	–
CON(C)C(=O)/C=C\[C@@]1(C)[C@H](C(=O)[O-])N2C(=O)C[C@H]2S1(=O)=O.[Na+]	12 µM	0.5 µg/mL	> 16 µg/mL	16 µg/mL	2 µg/mL	4.4 µM	8 µg/mL	0.18 µM	–	–	–	–	–	–	–	–	–	–	–
CCOC(=O)/C=C\[C@@]1(C)[C@H](C(=O)O)N2C(=O)C[C@H]2S1(=O)=O	–	–	–	–	–	–	–	–	15 µM	–	–	–	–	2.9 µM	14 µM	0.46 µM	–	61 µM	MIC [24]: < 0.25 µg/mL; MIC (Citrobacter freundii [25]): 4 µg/mL; MIC (Pseudomonas aeruginosa [26]): > 16 µg/mL; MIC (Enterobacter cloacae [27]): 8 µg/mL; MIC [28]: Not Active
